Assay [1] concerns the target T1, 6,7-dimethyl-8-ribityllumazine synthase (Mycobacterium tuberculosis, UniProt P9WHE9). Kind of assay: Inhibition of Mycobacterium tuberculosis recombinant lumazine synthase at enzyme-inhibitor complex state after 30 mins by fluorescence assay. The essentials: (§1)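 Recombinant M. tuberculosis lumazine synthase (2 μM) in 100 mM Tris-HCl pH 7.0, 100 mM NaCl, 5 mM DTT, 2% DMSO. Dihydroxybutanone phosphate was fixed at 100 μM, pyrimidinedione substrate varied 3–100 μM, and inhibitor 0–200 μM. Reactions were started with the pyrimidinedione substrate. Lumazine formation was read at 408 nm for 30 min at 27 °C. Velocity–substrate data were fitted by nonlinear regression to alternative inhibition models.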

Assay [2] is described as follows: Inhibition of Mycobacterium tuberculosis recombinant riboflavin synthase at […] state after 30 mins by fluorescence assay. The essentials: (§2)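 Recombinant M. tuberculosis riboflavin synthase (1 μM) in 100 mM Tris-HCl pH 7.0, 100 mM NaCl, 5 mM DTT, 2% DMSO. 6,7-Dimethyl-8-ribityllumazine substrate was varied 3–60 μM and inhibitor 0–200 μM. Reactions were started with substrate. Riboflavin formation was monitored at 470 nm for 30 min at 27 °C. Velocity–substrate data for all inhibitor levels were fitted by nonlinear regression to alternative inhibition models.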

The target in assay [3] is T1, 6,7-dimethyl-8-ribityllumazine synthase. The assay is described as follows: Inhibition of Mycobacterium tuberculosis recombinant lumazine synthase at enzyme-substrate-inhibitor complex state after 30 mins by fluorescence assay. A digest of the protocol:
as §1

Assay [4] can be described thus: Inhibition of Mycobacterium tuberculosis recombinant riboflavin synthase at enzyme-substrate-inhibitor complex state after 30 mins by fluorescence assay. A digest of the protocol: as §2

Bounds are passed on as bounds.

T1 sequence (P9WHE9 whole entry): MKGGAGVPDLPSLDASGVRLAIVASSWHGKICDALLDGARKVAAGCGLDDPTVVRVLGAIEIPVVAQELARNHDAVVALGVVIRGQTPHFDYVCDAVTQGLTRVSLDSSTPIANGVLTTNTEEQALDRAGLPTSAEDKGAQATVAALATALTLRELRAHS

On to `O=C1Nc2ccc(S(=O)(=O)NCCCOP(=O)(O)O)c3cccc1c23`, for which, in assay [1], the Ki was found to be 99 µM.
The same measure, in the same setting: the same measure for `O=C(O)CNS(=O)(=O)c1ccc2c3c(cccc13)C(=O)N2`: 70 µM.
Same read-out and setting: the same measure for `O=C1Nc2ccc(S(=O)(=O)NCCCCOP(=O)(O)O)c3cccc1c23`: 38 µM.
In the case of `O=C1Nc2ccc(S(=O)(=O)NCCCCCCOP(=O)(O)O)c3cccc1c23`, the results for the Ki in assay [2], in assay [3] and in assay [4] were 9.8 µM, 723 µM and 898 µM, respectively.
As for `CCOC(=O)C(=O)Nc1c(Cl)[nH]c(=O)[nH]c1=O`, the Ki in assay [1] turned out to be 832 µM.
For `O=C1Nc2ccc(S(=O)(=O)NCCOP(=O)(O)O)c3cccc1c23`, the Ki in assay [1] came to 260 µM.
Consider `O=C1Nc2ccc(S(=O)(=O)NCCCCC(F)(F)P(=O)(O)O)c3cccc1c23`, for which the Ki in assay [1] is 832 µM; in assay [2], 4.1 µM; in assay [3] it was 518 µM; in assay [4], greater than 1000 µM.
